≈ marks a conversion by molar mass, not a printed value. Calls of active or inactive are those of the source. The calls are words filed in the database; no cut-off is given here.
Legend:
Staphylococcus aureus [1] = assay: Antibacterial activity against Staphylococcus aureus at 25 ug/ml incubated for 24 hrs by agar well diffusion method; format: functional; details: read-out: DIZ
In short: (§1)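 Bacteria grown in nutrient broth at 37 °C for 24 h, then subcultured at room temperature. Compounds dissolved in DMSO at 5 mg mL⁻¹ and 5–20 µL added to 6 mm wells, giving 25, 50, 75, 100 µg per well. Gentamicin was the positive control and DMSO the negative control. Plates held at 37 °C for 24 h, then inhibition zone diameter (mm) measured. Values are means of three determinations.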

Klebsiella pneumoniae [2] = assay: Antibacterial activity against Klebsiella pneumoniae at 25 ug/ml incubated for 24 hrs by agar well diffusion method; format: functional; details: read-out: DIZ; in short: as §1
Candida albicans [3] = assay: Antifungal activity against Candida albicans at 75 ug/ml incubated for 48 hrs by agar well diffusion method; format: functional; details: read-out: DIZ
In short: (§2)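 Compounds dissolved in DMSO at 5 mg mL⁻¹ and 5–20 µL added to 6 mm wells, giving 25, 50, 75, 100 µg per well. Bavistin was the positive control and DMSO the negative control. Plates incubated at 28 °C for 48 h, then inhibition zone diameter (mm) measured. Values are means of three determinations.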

Bacillus subtilis [4] = assay: Antibacterial activity against Bacillus subtilis at 50 ug/ml incubated for 24 hrs by agar well diffusion method; format: functional; details: for zone of inhibition at 50 µg/mL: read-out: DIZ; in short: as §1
Staphylococcus aureus [5] = assay: Antibacterial activity against Staphylococcus aureus at 50 ug/ml incubated for 24 hrs by agar well diffusion method; format: functional; details: read-out: DIZ; in short: as §1
Bacillus subtilis [6] = assay: Antibacterial activity against Bacillus subtilis at 75 ug/ml incubated for 24 hrs by agar well diffusion method; format: functional; details: read-out: DIZ; in short: as §1
Klebsiella pneumoniae [7] = assay: Antibacterial activity against Klebsiella pneumoniae at 100 ug/ml incubated for 24 hrs by agar well diffusion method; format: functional; details: read-out: DIZ; in short: as §1
Fusarium oxysporum [8] = assay: Antifungal activity against Fusarium oxysporum at 25 ug/ml incubated for 48 hrs by agar well diffusion method; format: functional; details: read-out: DIZ; in short: as §2
Escherichia coli [9] = assay: Antibacterial activity against Escherichia coli at 75 ug/ml incubated for 24 hrs by agar well diffusion method; format: functional; details: read-out: DIZ; in short: as §1
Candida albicans [10] = assay: Antifungal activity against Candida albicans at 100 ug/ml incubated for 48 hrs by agar well diffusion method; format: functional; details: read-out: DIZ; in short: as §2
Candida albicans [11] = assay: Antifungal activity against Candida albicans at 50 ug/ml incubated for 48 hrs by agar well diffusion method; format: functional; details: read-out: DIZ; in short: as §2
Staphylococcus aureus [12] = assay: Antibacterial activity against Staphylococcus aureus at 75 ug/ml incubated for 24 hrs by agar well diffusion method; format: functional; details: read-out: DIZ; in short: as §1
Fusarium oxysporum [13] = assay: Antifungal activity against Fusarium oxysporum at 75 ug/ml incubated for 48 hrs by agar well diffusion method; format: functional; details: read-out: DIZ; in short: as §2
Staphylococcus aureus [14] = assay: Antibacterial activity against Staphylococcus aureus at 100 ug/ml incubated for 24 hrs by agar well diffusion method; format: functional; details: read-out: DIZ; in short: as §1
Aspergillus niger [15] = assay: Antifungal activity against Aspergillus niger at 75 ug/ml incubated for 48 hrs by agar well diffusion method; format: functional; details: read-out: DIZ; in short: as §2
Aspergillus niger [16] = assay: Antifungal activity against Aspergillus niger at 50 ug/ml incubated for 48 hrs by agar well diffusion method; format: functional; details: for zone of inhibition at 50 µg/mL: read-out: DIZ; in short: as §2
Aspergillus niger [17] = assay: Antifungal activity against Aspergillus niger at 100 ug/ml incubated for 48 hrs by agar well diffusion method; format: functional; details: read-out: DIZ; in short: as §2
Escherichia coli [18] = assay: Antibacterial activity against Escherichia coli at 25 ug/ml incubated for 24 hrs by agar well diffusion method; format: functional; details: read-out: DIZ; in short: as §1
Fusarium oxysporum [19] = assay: Antifungal activity against Fusarium oxysporum at 50 ug/ml incubated for 48 hrs by agar well diffusion method; format: functional; details: read-out: DIZ; in short: as §2
Klebsiella pneumoniae [20] = assay: Antibacterial activity against Klebsiella pneumoniae at 50 ug/ml incubated for 24 hrs by agar well diffusion method; format: functional; details: read-out: DIZ; in short: as §1
Escherichia coli [21] = assay: Antibacterial activity against Escherichia coli at 100 ug/ml incubated for 24 hrs by agar well diffusion method; format: functional; details: read-out: DIZ; in short: as §1
Escherichia coli [22] = assay: Antibacterial activity against Escherichia coli at 50 ug/ml incubated for 24 hrs by agar well diffusion method; format: functional; details: read-out: DIZ; in short: as §1
Klebsiella pneumoniae [23] = assay: Antibacterial activity against Klebsiella pneumoniae at 75 ug/ml incubated for 24 hrs by agar well diffusion method; format: functional; details: read-out: DIZ; in short: as §1
Aspergillus niger [24] = assay: Antifungal activity against Aspergillus niger at 25 ug/ml incubated for 48 hrs by agar well diffusion method; format: functional; details: for zone of inhibition at 25 µg/mL: read-out: DIZ; in short: as §2
Fusarium oxysporum [25] = assay: Antifungal activity against Fusarium oxysporum at 100 ug/ml incubated for 48 hrs by agar well diffusion method; format: functional; details: read-out: DIZ; in short: as §2
Candida albicans [26] = assay: Antifungal activity against Candida albicans at 25 ug/ml incubated for 48 hrs by agar well diffusion method; format: functional; details: read-out: DIZ; in short: as §2
Bacillus subtilis [27] = assay: Antibacterial activity against Bacillus subtilis at 100 ug/ml incubated for 24 hrs by agar well diffusion method; format: functional; details: read-out: DIZ; in short: as §1
Bacillus subtilis [28] = assay: Antibacterial activity against Bacillus subtilis at 25 ug/ml incubated for 24 hrs by agar well diffusion method; format: functional; details: for zone of inhibition at 25 µg/mL: read-out: DIZ; in short: as §1
Erythrocyte = assay: Anti-inflammatory activity in human RBC assessed as inhibition of hypotonic solution-induced hemolysis after 10 mins by spectrophotometric method; format: functional, cell-based
In short: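 Human blood (heparinized) washed with 0.9% saline, packed cells made into a 40% v/v stock in isotonic phosphate buffer (154 mM NaCl, 10 mM sodium phosphate, pH 7.4). Stock RBC mixed with hypotonic buffer (50 mM NaCl, 10 mM phosphate, pH 7.4) plus sample at 20–100 µg mL⁻¹.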

SMILES	zone of inhibition at 25 µg/mL (Staphylococcus aureus [1]) [mm]	zone of inhibition at 25 µg/mL (Klebsiella pneumoniae [2]) [mm]	zone of inhibition at 75 µg/mL (Candida albicans [3]) [mm]	zone of inhibition at 50 µg/mL (Staphylococcus aureus [5]) [mm]	zone of inhibition at 75 µg/mL (Bacillus subtilis [6]) [mm]	zone of inhibition at 100 µg/mL (Klebsiella pneumoniae [7]) [mm]	zone of inhibition at 25 µg/mL (Fusarium oxysporum [8]) [mm]	zone of inhibition at 100 µg/mL (Candida albicans [10]) [mm]	zone of inhibition at 50 µg/mL (Candida albicans [11]) [mm]	zone of inhibition at 75 µg/mL (Staphylococcus aureus [12]) [mm]	zone of inhibition at 75 µg/mL (Fusarium oxysporum [13]) [mm]	zone of inhibition at 100 µg/mL (Staphylococcus aureus [14]) [mm]	zone of inhibition at 75 µg/mL (Aspergillus niger [15]) [mm]	zone of inhibition at 100 µg/mL (Aspergillus niger [17]) [mm]	zone of inhibition at 50 µg/mL (Fusarium oxysporum [19]) [mm]	zone of inhibition at 50 µg/mL (Klebsiella pneumoniae [20]) [mm]	zone of inhibition at 75 µg/mL (Klebsiella pneumoniae [23]) [mm]	zone of inhibition at 100 µg/mL (Fusarium oxysporum [25]) [mm]	zone of inhibition at 25 µg/mL (Candida albicans [26]) [mm]	zone of inhibition at 100 µg/mL (Bacillus subtilis [27]) [mm]	also measured
N[C@@H](Cc1c[nH]c2ccccc12)C(=O)O [TRYPTOPHAN]	6	6	13	9	12	17	4	16	9	13	9	19	11	14	7	10	13	11	5	15	zone of inhibition at 50 µg/mL (Bacillus subtilis [4]): 8 mm; zone of inhibition at 75 µg/mL (Escherichia coli [9]): 14 mm; zone of inhibition at 50 µg/mL (Aspergillus niger [16]): 7 mm; zone of inhibition at 25 µg/mL (Escherichia coli [18]): 6 mm; zone of inhibition at 100 µg/mL (Escherichia coli [21]): 17 mm; zone of inhibition at 50 µg/mL (Escherichia coli [22]): 9 mm; zone of inhibition at 25 µg/mL (Aspergillus niger [24]): 4 mm; zone of inhibition at 25 µg/mL (Bacillus subtilis [28]): 4 mm
CC[C@H](C)[C@H](N)C(=O)Oc1ccc2c(=O)c3ccccc3oc2c1.Cl	7	8	16	12	20	24	11	20	14	19	19	23	18	23	15	13	18	21	10	24	zone of inhibition at 50 µg/mL (Bacillus subtilis [4]): 17 mm; zone of inhibition at 75 µg/mL (Escherichia coli [9]): 18 mm; IC50 (Erythrocyte): 68 µg/mL; zone of inhibition at 50 µg/mL (Aspergillus niger [16]): 15 mm; zone of inhibition at 25 µg/mL (Escherichia coli [18]): 10 mm; zone of inhibition at 100 µg/mL (Escherichia coli [21]): 22 mm; zone of inhibition at 50 µg/mL (Escherichia coli [22]): 13 mm; zone of inhibition at 25 µg/mL (Aspergillus niger [24]): 10 mm; zone of inhibition at 25 µg/mL (Bacillus subtilis [28]): 11 mm
N[C@@H](Cc1ccc(O)cc1)C(=O)O [TYROSINE]	4	4	13	8	9	15	3	15	8	12	12	17	7	11	7	7	11	14	4	12	diameter of the inhibition zone (DIZ) (Bacillus subtilis [4]): inactive; diameter of the inhibition zone (DIZ) (Aspergillus niger [16]): inactive; diameter of the inhibition zone (DIZ) (Aspergillus niger [24]): inactive; diameter of the inhibition zone (DIZ) (Bacillus subtilis [28]): inactive
C[C@H](NC(=O)OC(C)(C)C)C(=O)Oc1ccc2c(=O)c3ccccc3oc2c1	6	6	15	10	19	22	6	17	12	14	14	19	15	18	10	13	19	18	7	22	zone of inhibition at 50 µg/mL (Bacillus subtilis [4]): 14 mm; zone of inhibition at 75 µg/mL (Escherichia coli [9]): 20 mm; IC50 (Erythrocyte): 70 µg/mL (≈ 183 µM); zone of inhibition at 50 µg/mL (Aspergillus niger [16]): 12 mm; zone of inhibition at 25 µg/mL (Escherichia coli [18]): 17 mm; zone of inhibition at 100 µg/mL (Escherichia coli [21]): 23 mm; zone of inhibition at 50 µg/mL (Escherichia coli [22]): 14 mm; zone of inhibition at 25 µg/mL (Aspergillus niger [24]): 8 mm; zone of inhibition at 25 µg/mL (Bacillus subtilis [28]): 8 mm
CC(C)(C)OC(=O)N[C@@H](CS)C(=O)Oc1ccc2c(=O)c3ccccc3oc2c1	20	18	28	28	29	34	18	34	22	32	30	34	31	34	24	24	30	35	17	34	zone of inhibition at 50 µg/mL (Bacillus subtilis [4]): 26 mm; zone of inhibition at 75 µg/mL (Escherichia coli [9]): 30 mm; IC50 (Erythrocyte): 32 µg/mL (≈ 77 µM); zone of inhibition at 50 µg/mL (Aspergillus niger [16]): 26 mm; zone of inhibition at 25 µg/mL (Escherichia coli [18]): 18 mm; zone of inhibition at 100 µg/mL (Escherichia coli [21]): 34 mm; zone of inhibition at 50 µg/mL (Escherichia coli [22]): 26 mm; zone of inhibition at 25 µg/mL (Aspergillus niger [24]): 18 mm; zone of inhibition at 25 µg/mL (Bacillus subtilis [28]): 20 mm
C[C@H](N)C(=O)Oc1ccc2c(=O)c3ccccc3oc2c1.Cl	9	8	15	13	19	28	6	17	12	19	16	22	15	18	10	16	23	18	7	23	zone of inhibition at 50 µg/mL (Bacillus subtilis [4]): 16 mm; zone of inhibition at 75 µg/mL (Escherichia coli [9]): 22 mm; IC50 (Erythrocyte): 78 µg/mL; zone of inhibition at 50 µg/mL (Aspergillus niger [16]): 12 mm; zone of inhibition at 25 µg/mL (Escherichia coli [18]): 15 mm; zone of inhibition at 100 µg/mL (Escherichia coli [21]): 26 mm; zone of inhibition at 50 µg/mL (Escherichia coli [22]): 19 mm; zone of inhibition at 25 µg/mL (Aspergillus niger [24]): 8 mm; zone of inhibition at 25 µg/mL (Bacillus subtilis [28]): 11 mm
CSCC[C@H](NC(=O)OC(C)(C)C)C(=O)Oc1ccc2c(=O)c3ccccc3oc2c1	15	16	19	17	24	31	8	21	16	22	17	27	18	22	14	22	26	23	11	29	zone of inhibition at 50 µg/mL (Bacillus subtilis [4]): 18 mm; zone of inhibition at 75 µg/mL (Escherichia coli [9]): 25 mm; IC50 (Erythrocyte): 36 µg/mL (≈ 81.2 µM); zone of inhibition at 50 µg/mL (Aspergillus niger [16]): 15 mm; zone of inhibition at 25 µg/mL (Escherichia coli [18]): 16 mm; zone of inhibition at 100 µg/mL (Escherichia coli [21]): 30 mm; zone of inhibition at 50 µg/mL (Escherichia coli [22]): 19 mm; zone of inhibition at 25 µg/mL (Aspergillus niger [24]): 12 mm; zone of inhibition at 25 µg/mL (Bacillus subtilis [28]): 13 mm
